Measurements from different studies.
Protocols differ between the studies behind these lines.

| SMILES | test | test system | setting | solubility |
| --- | --- | --- | --- | --- |
| COc1ccccc1C(=O)Nc1cccc(NC(=O)c2cccc(C)c2)c1 |  | aqueous buffer | pH 7.4 | 0.47 µM |
| CCOc1ccc2cc(-c3nn(CC4CC4)c(N)c3C(N)=O)cnc2c1 |  | PBS | pH 6.5, 25 °C | 26.5 µM |
| Cc1cc(Nc2ccc(S(F)(F)(F)(F)F)cc2)n2nc(C3CC3)nc2n1 | nephelometry | aqueous buffer | pH 6.5 | 16 to 32 µM |
| CN1CCN(C2CCN(c3nccc4[nH]c(-c5cc(F)cc(F)c5)nc34)CC2)CC1 | shake flask | aqueous buffer | pH 6.5 | > 200 µM |
| CS(=O)(=O)c1ncn2c(NCc3c(F)ccc4c3CCO4)ncc(-c3ccc(C4CC4)nc3)c12 |  | FaSSIF |  | 26.5 µg/mL |
| [Cl-].c1ccc2nc(Cn3c[n+](Cc4ccc5ccccc5n4)c4ccccc43)ccc2c1 |  | water |  | > 500 µg/mL |
| CCc1nc2nc(C)cc(Nc3ccc(C(F)(F)F)cc3)n2n1 | nephelometry | aqueous buffer | pH 6.5 | 39 to 78 µM |
| CC(C)Cc1ccc(C(C)C(=O)O)cc1 (centres unmarked) |  | PBS | pH 7.4 | 4580 µg/mL |
| COC(=O)Nc1nc2cc(C(=O)c3ccc(F)cc3)ccc2[nH]1 |  | water | 24 h | < 1 µg/mL |
| OCCOc1cccc2c(NCc3ccccc3)nc(N3CCOc4ccccc43)nc12 |  | aqueous buffer | pH 7.4 | 0.43 µg/mL |
| Cl.Clc1ccc2c(nc(N3CCNCC3)n2Cc2ccccc2)c1Cl | shake flask | aqueous buffer | 20 h, pH 6.5, 25 °C | 70 µM |
| Cc1nccn1CC1CCc2c(c3ccccc3n2C)C1=O (centres unmarked) |  | PBS | 24 h, pH 7.4, 25 °C | 93 µM |
| Fc1ccc(-c2nc3c(N4CCN5CCC4CC5)nccc3[nH]2)cc1F | shake flask | aqueous buffer | pH 6.5 | > 200 µM |
| Brc1cccc2c(NCc3ccccc3)nc(NCc3ccccc3)nc12 |  | aqueous buffer | pH 7.4 | < 0.01 µg/mL |
| CCCn1nc(C(=O)N2CCCCC2)c2c1CCC(N1CCc3ccccc3C1)C2 (centres unmarked) |  | PBS | 16 h, pH 7.4 | 713 µM |
| Cc1cc(Nc2ccc(S(F)(F)(F)(F)F)cc2)n2nc(C(C)(F)F)nc2n1 | nephelometry | aqueous buffer | pH 6.5 | 30 to 60 µM |
| CC(C)c1cccc2c(-c3ccccc3)cc(-c3ccc(-c4ccc(C(=O)O)cc4)[nH]3)nc12 |  | PBS | pH 7.4 | 71.6 µM |
| COc1ccc(C2CC(=O)c3c(O)cc(O)cc3O2)cc1O (centres unmarked) | shake flask | water | 24 h, 25 °C | 15.7 µg/mL |
| CC(C)CC(=O)N1CCC[C@H](COc2cccc3c2C(N)=NS(=O)(=O)N3)C1 |  | ethanol |  | 1230 µM |

| SMILES | test | test system | setting | solubility |
| --- | --- | --- | --- | --- |
| O=C(Nc1c2c(cc3c1CCC3)CCC2)NS(=O)(=O)/C=C/c1nccs1 |  | simulated gastric fluid | 24 h, 37 °C, acidic | < 5 µg/mL |
| CSc1nc2nc(C)cc(Nc3ccc(C(F)(F)F)cc3)n2n1 | nephelometry | aqueous buffer | pH 6.5 | 19 to 38 µM |
| Cc1ccc(S(=O)(=O)NCc2ccc(C(=O)NCCN(Cc3ccccc3)C(C)C)cc2)cc1 |  | aqueous buffer | pH 7.4 | 0.79 µg/mL |
| CCC(F)(F)c1nc2nc(C)cc(Nc3ccc(C(F)(F)F)cc3)n2n1 | nephelometry | aqueous buffer | pH 6.5 | 17 to 34 µM |
| CCOc1ccc2cc(-c3nn(C4CCCCCC4)c(N)c3C(N)=O)cnc2c1 |  | PBS | pH 6.5, 25 °C | 8.5 µM |
| CC(=O)N[C@@H](CC(N)=O)C(=O)N[C@@H](CCCNC(=N)N)C(=O)N[C@@H](CC(C)C)C(=O)N[C@H]1CSSC[C@@H](C(=O)N[C@H](C(N)=O)[C@@H](C)O)NC(=O)[C@H](CCCNC(=N)N)NC(=O)[C@H](Cc2c[nH]cn2)NC(=O)[C@H](C)NC(=O)CNC(=O)[C@H](Cc2c[nH]c3ccccc23)NC(=O)[C@H](CC(=O)O)NC(=O)[C@H](CCC(N)=O)NC(=O)[C@H](Cc2c[nH]c3ccccc23)NC(=O)[C@H](C(C)C)NC1=O |  | PBS | pH 7.4 | 1050 µg/mL |
| O=C(O)c1ccccc1O |  | PBS | pH 7.4 | 7700 µg/mL |
| O=C(O)c1ccc(-c2ccc(-c3cc4ccc(O)cc4oc3=O)cc2)cc1 | shake flask | PBS | 36 h, pH 7.4 | 52.5 µM |
| Cc1cc(F)cc(Nc2nc(NCc3ccccc3)c3ccccc3n2)c1 |  | aqueous buffer | pH 5 | 0.05 µg/mL |
| O=C(CCCCCCC(=O)Nc1ccccc1)NO | HPLC | water | 48 h, pH 6, 25 °C | 160 µg/mL |
| Cl.c1ccc(Cn2c(N3CCNCC3)nc3cc(-c4ccccc4)ccc32)cc1 | shake flask | aqueous buffer | 20 h, pH 6.5, 25 °C | 25 µM |
| COc1cccc(OC)c1-c1nc(C(=O)N[C@@H](CC(C)C)C(=O)O)cn1-c1cccc2ccccc12 |  | aqueous buffer | pH 6.2 | > 145 µg/mL |
| COc1ccc(Nc2nc(NCc3ccccc3)c3ccccc3n2)cc1F |  | aqueous buffer | pH 5 | 3.4 µg/mL |
| CC(C(=O)O)c1ccc(-c2ccccc2)c(F)c1 (centres unmarked) |  | PBS | pH 7.4 | 4490 µg/mL |
| O=C(Nc1ccc(C(F)(F)F)cc1)N1CCC(Cc2cccc(Oc3ccc(C(F)(F)F)cn3)c2)CC1 |  | water | 48 h, 37 °C | 0.0016 µM |
| COc1c(Cl)cccc1Nc1nc(NCc2ccccc2)c2ccccc2n1 |  | aqueous buffer | pH 7.4 | 0.06 µg/mL |
| Clc1ccc2c(nc(N3CCNCC3)n2Cc2ccccc2)c1Br | shake flask | aqueous buffer | 20 h, pH 6.5, 25 °C | 50 µM |
| CN1CCN(C2=Nc3cc(Cl)ccc3Nc3ccccc32)CC1 |  | FaSSIF | 24 h, pH 7.4, 37 °C | 350 µg/mL |
| COc1cccc(OC)c1-c1cc(C(=O)N[C@@H](CC(C)C)C(=O)O)nn1-c1ccnc2cc(Cl)ccc12 |  | aqueous buffer | pH 7.4 | > 155 µg/mL |

| SMILES | test | test system | setting | solubility |
| --- | --- | --- | --- | --- |
| CC(C)[C@@H]1CC[C@@H](C)CC1=O |  | PBS | 48 h, pH 7.4, 25 °C | 3000 µM |
| COc1ccc2c(c1)c(CC(=O)O)c(C)n2C(=O)c1ccc(Cl)cc1 |  | PBS | 20 h, pH 7.4, 20 °C | 246 µg/mL |
| NC(=O)c1ccc(N(Cc2ccc(C3CCCCC3)cn2)C(=O)[C@H]2CCN2S(=O)(=O)c2c(F)c(F)c(F)c(F)c2F)cc1O |  | simulated intestinal fluid |  | 117 µg/mL |
| Nc1cccc(S(=O)(=O)N2CCCN(S(=O)(=O)c3ccc4c(c3)OCCO4)CC2)c1 |  | aqueous buffer |  | 29 µg/mL |
| CCOc1ccc2cc(-c3nn(C4CCC4)c(N)c3C(N)=O)cnc2c1 |  | PBS | pH 6.5, 25 °C | 10.9 µM |
| O=C(Nc1c(F)cccc1C(=O)O)c1ccc(-c2ccccc2)cc1 | shake flask | aqueous buffer | 24 h, pH 6.5, 25 °C | 80 µM |
| CCn1c(-c2nc3cc(C(=O)N4CCC[C@@H](N)C4)cc(OC)c3n2C)cc2cccnc21 |  | aqueous buffer |  | 396 µM |
| COc1cccc2c(NCc3ccccc3)nc(N3CCNc4ccccc43)nc12 |  | aqueous buffer | pH 5 | 28.2 µg/mL |
| Clc1ccc2c(c1)nc(NCCN1CCOCC1)n2Cc1ccccc1 | shake flask | aqueous buffer | 20 h, pH 6.5, 25 °C | 53 µM |
| CCOc1ccc2cc(-c3nn(C4CCCC4)c(N)c3C(N)=O)cnc2c1 |  | PBS | pH 6.5, 25 °C | 98.7 µM |
| CN1CCN(CC2CCN(c3nccc4[nH]c(-c5cccc(OCCN)c5)nc34)CC2)CC1 | shake flask | aqueous buffer | pH 6.5 | > 200 µM |
| Cc1ccc(F)cc1Nc1nc(NCc2ccccc2)c2ccccc2n1 |  | aqueous buffer | pH 6.2 | 0.07 µg/mL |
| N=C(N)NCc1ccc(NC(=O)c2ccc(C(=O)Nc3ccc(C4=CCN(C(=N)N)CC4)cc3)cn2)cc1 | shake flask | aqueous buffer | pH 7.4 | 4.5 µg/mL |
| CN1C(C(=O)Nc2ccccn2)=C(O)c2ccccc2S1(=O)=O | shake flask | aqueous buffer | 48 h, pH 6.5 | 7 to 9 µg/mL |
| CS(=O)(=O)N1CCN(Cc2cc3nc(-c4cccc5[nH]ncc45)nc(N4CCOCC4)c3s2)CC1 |  | FeSSIF |  | 6 µg/mL |
| c1ccc(CNc2nc(N3CCNc4ccccc43)nc3ccccc23)cc1 |  | aqueous buffer | pH 6.2 | 18 µg/mL |
| CN1CCN(CC2CCN(c3nccc4[nH]c(-c5cc(F)cc(F)c5)nc34)CC2)CC1 | shake flask | aqueous buffer | pH 6.5 | > 200 µM |
| Cc1c(F)cccc1NC(=O)Nc1ccc(Cl)c(S(=O)(=O)[C@H]2CCCNC2)c1O |  | aqueous buffer | 4 h, pH 5 | 6 µg/mL |
